Source: ChEMBL document CHEMBL1128448, “Synthesis and antifungal activity of new azole derivatives containing an N-acylmorpholine ring” (1995)
Values after ≈ are worked out from the molar mass of the structure shown.

Assays:
Candida tropicalis [1] = test: Evaluation of In vitro antifungal activity against Candida tropicalis 50 by broth macro dilution method; format: functional
Procedure, shortened: (§1)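 Yeast MIC and MFC by broth macrodilution per NCCLS M27-P in RPMI-1640 buffered with 0.165 M MOPS. Fluconazole in sterile water, other drugs in DMSO. C. parapsilosis ATCC 22019 is the reference strain in each run. MIC is the lowest concentration with turbidity ≤ the 80% inhibition standard. For MFC, 0.04 mL from clear tubes is plated on Sabouraud agar; MFC is the lowest concentration giving ≤1 colony.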

Candida tropicalis [2] = test: In vitro evaluation of minimum inhibitory concentration against Candida tropicalis 2.11; format: functional
Procedure, shortened: (§2)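 Stocks are 800 μg/mL in 50% ethanol. Each plate gets 10 μL of inoculum at 10^5 cfu/mL. Incubation at 25 °C, 48 h for yeasts and 120 h for dermatophytes and molds. Organisms are ATCC strains or clinical isolates.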

Cryptococcus neoformans [3] = test: Evaluation of In vitro antifungal activity against Cryptococcus neoformans 74 by broth macro dilution method; format: functional; procedure, shortened: as §1
Cryptococcus neoformans [4] = test: Evaluation of In vitro antifungal activity against Cryptococcus neoformans 87 by broth macro dilution method; format: functional; procedure, shortened: as §1
Mus musculus [5] = test: In vivo evaluation of % survival rate after peroral administration on 3rd day at dose 0.5 mg/kg(as a water solution in (hydroxypropyl -beta-cyclodextrin)); format: functional; conditions: route oral
Procedure, shortened: (§3)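 Groups of 10 male mice were infected iv with 0.2 mL of C. albicans at (2-8) × 10^7 cfu/mL. Oral doses were given at 1, 4 and 24 h post-infection. Vehicle-only controls were included, with at least 90% control mortality by day 3. Percent survival was recorded on days 3, 5, 7 and 9.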

Mus musculus [6] = test: In vivo evaluation of % survival rate after peroral administration on 5th day at dose 0.5 mg/kg(as a water solution in (hydroxypropyl -beta-cyclodextrin)); format: functional; conditions: route oral; procedure, shortened: as §3
Mus musculus [7] = test: In vivo evaluation of % survival rate after peroral administration on 7th day at dose 0.5 mg/kg; format: functional; conditions: route oral, 0.5 mg/kg
Mus musculus [8] = test: In vivo evaluation of % survival rate after peroral administration on 7th day at dose 0.5 mg/kg(as a water solution in (hydroxypropyl -beta-cyclodextrin)); format: functional; conditions: route oral; procedure, shortened: as §3
Mus sp. [9] = test: In vivo evaluation of % survival rate after peroral administration on 9th day at dose 0.5 mg/kg; format: functional; conditions: route oral, 0.5 mg/kg
Mus musculus [10] = test: In vivo evaluation of % survival rate after peroral administration on 9th day at dose 0.5 mg/kg(as a water solution in (hydroxypropyl -beta-cyclodextrin)); format: functional; conditions: route oral; procedure, shortened: as §3
Mus sp. [11] = test: In vivo evaluation of % survival rate after peroral administration on 9th day at dose 1 mg/kg; format: functional; conditions: route oral, 1 mg/kg
Microsporum canis = test: In vitro evaluation of minimum inhibitory concentration against Microsporum canis 47; format: functional; procedure, shortened: as §2
Rattus norvegicus [12] = test: In vivo evaluation of antifungal activity against vaginal candidosis in rat at dose 0.1 mg/kg on 10th day; format: functional
Procedure, shortened: (§4)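 Groups of 10 female Wistar rats given estradiol 25 mg/kg sc on day -5, then vaginally inoculated with C. albicans on day 0. Infection is confirmed by culture of day-3 swabs. Compound is dosed orally once daily on days 3–5; controls get vehicle. Cure is scored by culture of vaginal swabs taken on days 10 and 15.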

Rattus norvegicus [13] = test: In vivo evaluation of antifungal activity against vaginal candidosis in rat at dose 0.1 mg/kg on 15th day; format: functional; procedure, shortened: as §4
Rattus norvegicus [14] = test: In vivo evaluation of antifungal activity against vaginal candidosis in rat at dose 0.25 mg/kg on 10th day; format: functional
Procedure, shortened: (§5)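 Groups of 10 female Wistar rats given estradiol 25 mg/kg sc on day -5, infected intravaginally with C. albicans by sterile swab on day 0; infection confirmed on day 3 by swab culture (TSB, then Sabouraud agar). Oral dosing once daily on days 3, 4, 5; vehicle controls. Vaginal swabs cultured on days 10 and 15; read-out % cured (culture-negative).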

Nakaseomyces glabratus [15] = test: Evaluation of In vitro antifungal activity against Torulopsis glabrata 78 by broth macro dilution method; format: functional; procedure, shortened: as §1
Nakaseomyces glabratus [16] = test: In vitro evaluation of minimum inhibitory concentration against Torulopsis glabrata 78; format: functional; procedure, shortened: as §2
Trichophyton benhamiae = test: In vitro evaluation of minimum inhibitory concentration against Trichophyton mentagrophytes 23; format: functional, Arthroderma benhamiae; procedure, shortened: as §2
Trichophyton rubrum = test: IIn vitro evaluation of minimum inhibitory concentration against Trichophyton rubrum 90; format: functional; procedure, shortened: as §2
Rhodotorula mucilaginosa = test: In vitro evaluation of minimum inhibitory concentration against Rhodotorula rubra 16; format: functional; procedure, shortened: as §2
Kluyveromyces marxianus = test: In vitro evaluation of minimum inhibitory concentration against Candida pseudotropicalis 13; format: functional; procedure, shortened: as §2
Pichia kudriavzevii = test: Evaluation of In vitro antifungal activity against Candida krusei C64 by broth macro dilution method; format: functional; procedure, shortened: as §1
Candida parapsilosis [17] = test: Evaluation of In vitro antifungal activity against Candida parapsilosis 2.07 by broth macro dilution method; format: functional; conditions: Lodderomyces parapsilosis; procedure, shortened: as §1
Candida parapsilosis [18] = test: Evaluation of In vitro antifungal activity against Candida parapsilosis ATCC 141095 by broth macro dilution method; format: functional; conditions: Lodderomyces parapsilosis; procedure, shortened: as §1
Aspergillus flavus = test: In vitro evaluation of minimum inhibitory concentration against Aspergillus flavus 19; format: functional; procedure, shortened: as §2
Candida albicans [19] = test: Evaluation of In vitro antifungal activity against Candida albicans C56 by broth macro dilution method; format: functional; procedure, shortened: as §1
Rattus norvegicus [20] = test: In vivo evaluation of antifungal activity against vaginal candidosis in rat at dose 0.25 mg/kg on 15th day; format: functional; procedure, shortened: as §5
Candida albicans [21] = test: Evaluation of In vitro antifungal activity against Candida albicans 60 by broth macro dilution method

C[C@H]1N(C(=O)c2ccc(C(F)(F)F)cc2)CCO[C@@]1(Cn1cncn1)c1ccc(F)cc1F (stereo in doubt; (-)-41)
MFC (Candida tropicalis [1]): > 64 µg/mL | MIC (Candida tropicalis [1]): 16 µg/mL (≈ 34.3 µM) | MIC (Candida tropicalis [2]): 40 µg/mL (≈ 85.8 µM) | MFC (Cryptococcus neoformans [3]): 0.25 µg/mL (≈ 0.536 µM) | MIC (Cryptococcus neoformans [3]): 0.125 µg/mL (≈ 0.268 µM) | MFC (Cryptococcus neoformans [4]): > 64 µg/mL | MIC (Cryptococcus neoformans [4]): 2 µg/mL (≈ 4.29 µM) | survival at 0.5 mg/kg (Mus musculus [5]): 100% | survival at 0.5 mg/kg (Mus musculus [6]): 100% | Survival (Mus musculus [7]): 70% | survival at 0.5 mg/kg (Mus musculus [8]): 60% | Survival (Mus sp. [9]): 40% | survival at 0.5 mg/kg (Mus musculus [10]): 30% | Survival (Mus sp. [11]): 70% | MIC (Microsporum canis): 20 µg/mL (≈ 42.9 µM) | Cure rate (Rattus norvegicus [12]): 10% | Cure rate (Rattus norvegicus [13]): 20% | Cure rate (Rattus norvegicus [14]): 40% | MFC (Nakaseomyces glabratus [15]): > 64 µg/mL | MIC (Nakaseomyces glabratus [15]): 16 µg/mL (≈ 34.3 µM) | MIC (Nakaseomyces glabratus [16]): 10 µg/mL (≈ 21.4 µM) | MIC (Trichophyton benhamiae): 40 µg/mL (≈ 85.8 µM) | MIC (Trichophyton rubrum): 10 µg/mL (≈ 21.4 µM) | MIC (Rhodotorula mucilaginosa): 5 µg/mL (≈ 10.7 µM) | MIC (Kluyveromyces marxianus): 40 µg/mL (≈ 85.8 µM) | MFC (Pichia kudriavzevii): > 64 µg/mL | MIC (Pichia kudriavzevii): 32 µg/mL (≈ 68.6 µM) | MFC (Candida parapsilosis [17]): > 64 µg/mL | MIC (Candida parapsilosis [17]): 1 µg/mL (≈ 2.14 µM) | MFC (Candida parapsilosis [18]): > 64 µg/mL | MIC (Candida parapsilosis [18]): 32 µg/mL (≈ 68.6 µM) | MIC (Aspergillus flavus): 40 µg/mL (≈ 85.8 µM) | MFC (Candida albicans [19]): > 64 µg/mL | MIC (Candida albicans [19]): 0.125 µg/mL (≈ 0.268 µM) | Cure rate (Rattus norvegicus [20]): 60% | MFC (Candida albicans [21]): > 64 µg/mL
